Many of the other results were omitted from the sample, so hits are more common in it than they were.
UPR XBP1 act = adaptive UPR (XBP1) activation; hit rate 0.33% among 330,000; activation, % at 20 µM; AID 463104; CHO-XBP1 luciferase reporter, IRE1-XBP1 UPR activation, luminescence; percent of tunicamycin response, DMSO as zero;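 active = versus positive control, 20 µM dose yields 30% or more activation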
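Material: CHO-XBP1 cells stably carrying IRE1-XBP1-driven luciferase reporter | Medium: F12 with 10% serum | Compound dosing: 20 µM single concentration, DMSO 1% | Incubation: Overnight seeding at 37 °C, 6 h compound treatment at 37 °C | Detection: Steady-Glo luminescence read | Read-out basis: % activation of reporter signal versus tunicamycin and DMSO controls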
T cruzi inh = blocks replication of Trypanosoma cruzi; inhibition, % (no concentration beside the values); T. cruzi beta-gal in NIH3T3, luminescence, 90 h; hit rate 1.4% among 300,000;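 active = mean inhibition across valid replicates above about 55%, limit read from the data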;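 also: signal also drops with host cell toxicity which is not excluded here; higher percent means less beta-gal luminescence so fewer parasites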
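assay system = mouse NIH/3T3 fibroblasts infected with β-gal-expressing T. cruzi Tulahuen C4 | input = 5,000 NIH/3T3 host cells per well | buffer or medium = DMEM plus 2% FBS | timing = 3 h host attachment, then at least 90 h co-culture | measured by = GalScreen luminescence, 60 min | evaluation = luminescence reflecting intracellular parasite burden, expressed as percent inhibition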
L major viab = reduces viability of Leishmania major promastigotes; resazurin fluorescence viability; inhibition, % at 10 µM; hit rate 9% among 200,000; in the data active = inhibition above about 50%;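 also: promastigotes grown with compound for 44 hours at 28 °C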
Dynein cargo inh = blocks dynein driven cargo transport along microtubules; 3617.4 mouse cells, GR-EGFP nuclear translocation imaging; test concentration mostly 20 µM; stimulated with dexamethasone, 1 µM; active compounds read low; z-score, hits read low; hit rate 0.47% among 220,000; AID 1381;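 active = plate z-score of nuclear minus cytoplasmic receptor signal below a set negative limit, without overly bright fluorescence or cell loss, cut at about -3.5 in these data, passing the limit was not always enough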;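 also: z-score of nuclear minus cytoplasmic ring GR-EGFP intensity difference per well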
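Buffer or medium – tet-free medium with charcoal-stripped serum · Signal – automated 10x imaging of fixed Hoechst-stained cells · Also added – dexamethasone agonist, 1.0 µM final, for 30 min · Incubation – induction 48 h, compound 1 h, agonist 30 min · Read-out – GR-EGFP nuclear translocation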
UPR CHOP act = activators of apoptotic arm of unfolded protein response (CHOP) | CHO-CHOP luciferase reporter, UPR activation, luminescence; percent of tunicamycin response over DMSO baseline | activation, % at 10 µM | hit rate 0.34% among 330,000 | AID 449763;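 active = at 10 µM dose, activation of 40% or more, normalized to positive control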
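System: CHO-CHOP luciferase reporter cell line; amount: 500 cells/well; buffer or medium: F12 medium containing 10% fetal bovine serum; incubation: 6 h compound exposure at 37 °C after overnight seeding; measured by: luciferase luminescence after 10 min with Steady-Glo reagent; evaluation: % reporter activation, DMSO baseline versus tunicamycin full activation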
CHOP inh = CHOP inhibition in unfolded protein response. CHO-K1 CHOP-promoter luciferase, tunicamycin-induced, 15-18 h. hit rate 3.8% among 220,000. inhibition, % at 10 µM;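 active = compounds that reduced the stress-induced luciferase reporter signal by more than about 70% of percent inhibition, limit read from the data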
A number is an active result; n = inactive; x = no result given.

SMILES | UPR XBP1 act | T cruzi inh | L major viab | Dynein cargo inh | UPR CHOP act | CHOP inh
Cc1nnn(-c2nonc2N)c1C(=O)NNC(=O)c1ccc(Cl)c(Cl)c1 | n | n | n | n | n | n
O=C(c1ccccc1F)n1c2c(c3ccccc31)CCCC2 | n | n | x | x | n | x
O=c1oc(Cl)c(Cl)c2ccccc12 | n | x | x | x | 88 | n
O=C(NCc1ccccc1)C(Cc1ccccc1)NS(=O)(=O)c1cccc2nsnc12 (configuration not stated) | n | n | 93.3 | n | n | n
N#C/C(=C\c1cccc(NC(=O)c2ccccc2Cl)c1)C(=O)NCCc1ccccc1 | n | n | 99 | n | n | n
CCN(C1CCCCC1)S(=O)(=O)CCNC(=O)c1ccccc1 | n | n | x | x | n | x
CCOc1ccc(-n2c(C)c(C(=O)OC)c3cc(O)ccc32)cc1 | n | n | x | n | n | 81
Cc1nc(Nc2ccc(S(=O)(=O)N3CCCCC3C)cc2)c2nnn(Cc3ccccc3)c2n1 (configuration not stated) | n | 64 | 90 | n | n | 74
C[C@H](NS(=O)(=O)c1ccc2c(c1)OCCCO2)C(=O)N1CCN(Cc2ccc(C#N)cc2)CC1 | n | x | x | x | n | x
O=C(Nc1nc2ccccc2n1CCN1CCOCC1)c1cn(-c2ccccc2)nc1-c1ccccc1 | n | 66 | 96 | n | n | n
CCC(=O)Nc1ccc(/C(C)=N/NC(=O)c2c(-c3ccccc3Cl)noc2C)cc1 | n | n | 96 | n | n | n
CC(=O)COC(=O)C1=NN(c2ccccc2)C(=O)CC1 | n | n | x | x | n | x
CCn1cc(/C=N/NC(=O)COc2cccc3cccnc23)c2ccccc21 | x | n | 60 | n | x | n
CC(C)(C)C(=O)Nc1cc2nn(-c3ccccc3)nc2cc1Cl | x | x | n | n | x | 79.9
CC(=O)Nc1ccc(C(=O)CN2C(=O)CSC2=O)cc1 | n | n | x | x | n | x
COc1cccc(-c2nc3ccccc3s2)c1O | n | n | n | n | n | n
O=C(NCc1ccc(N2CCCC2=O)cc1)c1cc(COc2c(F)cccc2F)on1 | n | n | x | x | n | x
CSc1ccc(/C=C/C(=O)Nc2ccccc2)cc1 | n | x | n | n | n | 84
CC1(C)Cc2c(C#N)c(N3CCN(C(=O)c4ccco4)CC3)nc(-c3ccco3)c2CS1 | n | n | n | n | n | n
Cc1cn2c(=O)c(C(=O)NCc3ccc4c(c3)OCO4)cnc2s1 | n | n | x | x | n | x
CC(=O)N1CC(C)Sc2ccc(S(=O)(=O)NC3CCCCC3C)cc21 (configuration not stated) | n | n | x | x | n | x
Cc1csc(C(C)N(C)C(=O)c2ccc(OC3CCN(Cc4ccccn4)CC3)cc2)n1 (configuration not stated) | n | n | x | x | n | x
CC1C(C)C(O)(c2ccccc2)CCN1C (configuration not stated) | n | n | 69.3 | n | n | n
Cc1ccc(N(C(=O)c2snc(C(N)=O)c2N)C(C(=O)NCCC(C)C)c2ccco2)cc1 (configuration not stated) | n | 56 | 65 | n | n | n
Cc1ccc(NC(=O)CSc2nc3sc(C)cc3c(=O)n2C)cc1 | n | n | x | x | n | x
SMILES | UPR XBP1 act | T cruzi inh | L major viab | Dynein cargo inh | UPR CHOP act | CHOP inh
COc1ccc(NC(=S)N2CCN(S(=O)(=O)c3ccccc3)CC2)cc1 | n | x | x | x | n | x
CCCCN(C(=O)CCCc1nc2ccccc2s1)c1c(N)n(CC(C)C)c(=O)[nH]c1=O | n | x | x | x | n | x
CN=c1scc(-c2ccc([N+](=O)[O-])cc2)n1/N=C/c1ccco1 | n | n | n | n | n | n
Cc1ccc2c(c1)N(CC(=O)NCCc1c[nH]c3ccccc13)C(=O)CO2 | n | n | 53.3 | n | n | n
CCOc1ccc(NC(=O)NCC2CCN(c3ccc(OC)cc3)C2)cc1 (configuration not stated) | n | n | n | n | n | 76
O=c1c2ccccc2n(Cc2cccc(F)c2)c(=O)n1C1CCCC1 | n | n | 64 | n | n | 82
O=C(NCc1ccncc1)c1ccc(Cl)c(S(=O)(=O)N2CCCCC2)c1 | n | n | n | n | n | n
CCNC(=O)C1CCCN1S(=O)(=O)c1ccc2ccccc2c1 (configuration not stated) | n | n | x | x | n | x
CC1CCC(C(C)C)C(OC(=O)Cn2c(-c3ccccc3)[n+](C)c3ccccc32)C1 (configuration not stated) | n | n | 100 | n | n | n
COc1ccccc1C(=O)N1CCN(C(=O)c2oc3ccc(C)cc3c2C)CC1 | n | n | x | x | n | x
Cc1cc(/C=C(\C#N)C(=O)NCc2ccco2)c(C)n1C1CCCC1 | n | n | 72 | n | n | n
O=C(/C=C/c1ccc(Cl)cc1)Nc1cc(S(=O)(=O)N2CCOCC2)ccc1N1CCOCC1 | n | x | x | x | n | x
O=C(Nc1cccnc1Cl)c1cc2ccccc2o1 | n | n | x | x | n | x
CO/N=C/C(C#N)=C/c1cc(C(=O)c2ccccc2)cn1C | n | n | n | n | n | n
COc1ccccc1NC(=O)C1=C(C)Nc2nnnn2C1c1ccccc1OC (configuration not stated) | n | n | n | n | n | n
Cc1ccc(S(=O)(=O)NCCN=Cc2ccc(N(C)C)cc2)cc1 | n | n | x | x | n | x
Cc1cc(Cl)ccc1OCC(=O)OCC(=O)Nc1ccc(F)c([N+](=O)[O-])c1 | x | x | n | n | x | n
Cc1cccc(N2CCN(C(=O)CCCOc3ccccc3)CC2)c1C | n | n | n | n | n | 84
C/C(=N\NC(=O)Cn1c(-c2ccccn2)nc2ccccc21)c1ccccc1 | n | n | 68 | n | n | n
Cc1cccc2cc(C#N)c(NCCNS(=O)(=O)c3ccccc3)nc12 | n | n | n | n | n | n
Cc1ccc(Cn2c(SCCN3CCCCC3)nc3c2c(=O)n(C)c(=O)n3C)cc1 | n | n | 99 | n | n | n
CCN(CC)c1ccc(/C=N/NC(=O)CNC(=O)C2COc3ccccc3O2)c(O)c1 (configuration not stated) | n | 62.7 | x | x | n | x
OC(COc1c(Br)cc(Br)cc1Br)CN1CCOCC1 (configuration not stated) | x | n | 79 | n | x | n
COCCN(Cc1nnc(-c2cccs2)o1)C(=O)CN1C(=O)NC2(CCCCC2)C1=O | n | x | x | x | n | x
Cc1cccc(NC(=O)CSc2n[nH]c(-c3ccncc3)n2)c1C | n | n | x | x | n | x
CCC(C)(C)n1nnnc1C(c1cc2ccc(OC)cc2[nH]c1=O)N1CCc2ccccc2C1 (configuration not stated) | n | 55.5 | 99.8 | n | n | n

Assay outcomes as filed in PubChem BioAssay.
